Measured values: ChEMBL document CHEMBL1799920, “Total synthesis and pharmacological characterization of solomonsterol A, a potent marine pregnane-X-receptor agonist endowed with anti-inflammatory activity” (J Med Chem, 2011)
Active and inactive are the calls of the source.

How the values were obtained:
Mus musculus [1] = assay: Antiinflammatory activity against trinitrobenzenesulfonic acid-induced colitis in human PXR expressing transgenic C57/BL6 mouse assessed as decrease in colonic myeloperoxidase activity at 10 mg/kg, ip qd after 5 days using trimethylbenzidine as substrate by spectrophotometry; type: functional, organism-based; parameters: dose 10 mg/kg; details: C57Bl/6
How it was run: (§1)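 Male hPXR mice (human PXR on mouse PXR-null background). Fasted 16 h and lightly anaesthetised with ketamine/xylazine, then given TNBS 0.5 mg/mouse in 50% ethanol intrarectally in 150 μL. Drug was dissolved in DMSO, diluted in 1% methylcellulose and given i.p. once daily for 3 days before TNBS. Vehicle controls received methylcellulose. Mice were sacrificed 4 days after TNBS; n = 6–7 per group.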

Mus musculus [2] = assay: Antiinflammatory activity against trinitrobenzenesulfonic acid-induced colitis in human PXR expressing transgenic C57/BL6 mouse assessed as decrease in thickening of colon wall at 10 mg/kg, ip administered on day 1 after TNBS challenge measured after 5 days by microscopically; type: functional, organism-based; parameters: dose 10 mg/kg; details: C57Bl/6
How it was run: (§2)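 Therapeutic protocol in male hPXR mice. Colitis was induced with intrarectal TNBS 0.5 mg/mouse in 50% ethanol after a 16 h fast and light ketamine/xylazine anaesthesia. Drug at 10 mg/kg was given once daily from day 1 after TNBS. Mice were sacrificed 5 days after TNBS; n = 4–6 per group.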

Mus musculus [3] = assay: Antiinflammatory activity against trinitrobenzenesulfonic acid-induced colitis in human PXR expressing transgenic C57/BL6 mouse assessed as decrease in cellular infiltrate in colon at 10 mg/kg, ip qd administered 3 days before TNBS challenge measured after 7 days; type: functional, organism-based; parameters: dose 10 mg/kg; details: C57Bl/6; how it was run: as §1
Mus musculus [4] = assay: Antiinflammatory activity against trinitrobenzenesulfonic acid-induced colitis in human PXR expressing transgenic C57/BL6 mouse assessed as induction of CYP3A11 mRNA expression in colon at 10 mg/kg, ip qd after 5 days by quantitative RT-PCR; type: functional, organism-based; parameters: dose 10 mg/kg; details: C57Bl/6; how it was run: as §1
Mus musculus [5] = assay: Antiinflammatory activity against trinitrobenzenesulfonic acid-induced colitis in human PXR expressing transgenic C57/BL6 mouse assessed as decrease in evidence of mucosal hemorrhage in colon at 10 mg/kg, ip qd administered 3 days before TNBS challenge measured after 7 days; type: functional, organism-based; parameters: dose 10 mg/kg; details: C57Bl/6; how it was run: as §1
Mus musculus [6] = assay: Antiinflammatory activity against trinitrobenzenesulfonic acid-induced colitis in human PXR expressing transgenic C57/BL6 mouse assessed as decrease in IL-12p70 protein level in colon at 10 mg/kg, ip qd after 5 days; type: functional, organism-based; parameters: dose 10 mg/kg; details: C57Bl/6
THP-1 = assay: Inhibition of NF-kappaB p65 DNA binding activity in LPS-stimulated human THP1 cells at 10 uM after 3 hrs by electrophoretic mobility shift assay; type: cell-based
How it was run: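 THP-1 cells were pretreated with compound (10 μM) or vehicle for 3 h, then LPS 1 μg/mL was added for 20 h. Nuclear extracts were incubated with biotinylated NF-κB probe for 20 min at room temperature, run on a 6% native gel and detected by chemiluminescence. Specificity was checked by cold-probe competition and p65 antibody supershift. Three independent experiments.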

Mus musculus [7] = assay: Antiinflammatory activity against trinitrobenzenesulfonic acid-induced colitis in human PXR expressing transgenic C57/BL6 mouse assessed as decrease in goblet cells in colon at 10 mg/kg, ip administered on day 1 after TNBS challenge measured after 5 days by microscopically; type: functional, organism-based; parameters: dose 10 mg/kg; details: C57Bl/6; how it was run: as §2
Mus musculus [8] = assay: Antiinflammatory activity against trinitrobenzenesulfonic acid-induced colitis in human PXR expressing transgenic C57/BL6 mouse assessed as decrease in occurrence of diarrhea at 10 mg/kg, ip administered on day 1 after TNBS challenge measured after 5 days; type: functional, organism-based; parameters: dose 10 mg/kg; details: C57Bl/6; how it was run: as §2
Mus musculus [9] = assay: Antiinflammatory activity against trinitrobenzenesulfonic acid-induced colitis in human PXR expressing transgenic C57/BL6 mouse assessed as decrease in evidence of mucosal hemorrhage in colon at 10 mg/kg, ip administered on day 1 after TNBS challenge measured after 5 days; type: functional, organism-based; parameters: dose 10 mg/kg; details: C57Bl/6; how it was run: as §2
Mus musculus [10] = assay: Antiinflammatory activity against trinitrobenzenesulfonic acid-induced colitis in human PXR expressing transgenic C57/BL6 mouse assessed as decrease in TNF-alpha protein level in colon at 10 mg/kg, ip qd after 5 days by ELISA; type: functional, organism-based; parameters: dose 10 mg/kg; details: C57Bl/6; how it was run: as §1
Mus musculus [11] = assay: Antiinflammatory activity against trinitrobenzenesulfonic acid-induced colitis in human PXR expressing transgenic C57/BL6 mouse assessed as decrease in MIP-1alpha protein level in colon at 10 mg/kg, ip qd after 5 days; type: functional, organism-based; parameters: dose 10 mg/kg; details: C57Bl/6
Mus musculus [12] = assay: Antiinflammatory activity against trinitrobenzenesulfonic acid-induced colitis in human PXR expressing transgenic C57/BL6 mouse assessed as decrease in edema of colon at 10 mg/kg, ip qd administered 3 days before TNBS challenge measured after 7 days; type: functional, organism-based; parameters: dose 10 mg/kg; details: C57Bl/6; how it was run: as §1
Mus musculus [13] = assay: Antiinflammatory activity against trinitrobenzenesulfonic acid-induced colitis in human PXR expressing transgenic C57/BL6 mouse assessed as decrease in occurrence of diarrhea at 10 mg/kg, ip qd administered 3 days before TNBS challenge measured after 7 days; type: functional, organism-based; parameters: dose 10 mg/kg; details: C57Bl/6; how it was run: as §1
Mus musculus [14] = assay: Antiinflammatory activity against trinitrobenzenesulfonic acid-induced colitis in human PXR expressing transgenic C57/BL6 mouse assessed as decrease in presence of indurations in colon at 10 mg/kg, ip administered on day 1 after TNBS challenge measured after 5 days; type: functional, organism-based; parameters: dose 10 mg/kg; details: C57Bl/6; how it was run: as §2
Mus musculus [15] = assay: Antiinflammatory activity against trinitrobenzenesulfonic acid-induced colitis in human PXR expressing transgenic C57/BL6 mouse assessed as decrease in INF-gamma protein level in colon at 10 mg/kg, ip qd after 5 days; type: functional, organism-based; parameters: dose 10 mg/kg; details: C57Bl/6
Mus musculus [16] = assay: Antiinflammatory activity against trinitrobenzenesulfonic acid-induced colitis in human PXR expressing transgenic C57/BL6 mouse assessed as decrease in appearance of submucosal edema in colon at 10 mg/kg, ip qd administered 3 days before TNBS challenge measured after 7 days by haematoxylin/eosin staining; type: functional, organism-based; parameters: dose 10 mg/kg; details: C57Bl/6; how it was run: as §1
Mus musculus [17] = assay: Antiinflammatory activity against trinitrobenzenesulfonic acid-induced colitis in human PXR expressing transgenic C57/BL6 mouse assessed as decrease in weight loss at 10 mg/kg, ip administered on day 1 after TNBS challenge measured after 5 days; type: functional, organism-based; parameters: dose 10 mg/kg; details: C57Bl/6; how it was run: as §2
[18] = molecular target: T1, Nuclear receptor subfamily 1 group I member 2 (Homo sapiens, UniProt O75469); assay: Transactivation of human PXR expressed in HepG2 cells after 18 hrs by luciferase reporter gene assay; type: cell-based
T1 sequence (O75469 whole entry): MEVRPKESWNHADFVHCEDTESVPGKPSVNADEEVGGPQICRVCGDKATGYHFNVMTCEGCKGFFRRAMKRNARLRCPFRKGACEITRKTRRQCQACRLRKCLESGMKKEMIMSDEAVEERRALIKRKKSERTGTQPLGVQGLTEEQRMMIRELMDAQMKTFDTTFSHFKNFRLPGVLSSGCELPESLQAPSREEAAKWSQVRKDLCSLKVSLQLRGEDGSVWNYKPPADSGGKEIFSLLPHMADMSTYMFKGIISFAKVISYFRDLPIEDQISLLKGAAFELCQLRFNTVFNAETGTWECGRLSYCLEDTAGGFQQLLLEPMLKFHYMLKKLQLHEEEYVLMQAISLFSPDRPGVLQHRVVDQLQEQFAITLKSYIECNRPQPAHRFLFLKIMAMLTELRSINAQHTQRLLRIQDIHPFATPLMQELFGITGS
How it was run: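 HepG2 cells were transiently transfected with pSG5-PXR, pSG5-RXR, pCMV-βgal and a CYP3A4-promoter luciferase reporter. 48 h after transfection, cells were stimulated for 18 h at 0.1, 1 and 10 μM. Luciferase was normalised to β-galactosidase; n = 4. Relative EC50 from n = 3.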

Mus musculus [19] = assay: Antiinflammatory activity against trinitrobenzenesulfonic acid-induced colitis in human PXR expressing transgenic C57/BL6 mouse assessed as decrease in presence of indurations in colon at 10 mg/kg, ip qd administered 3 days before TNBS challenge measured after 7 days; type: functional, organism-based; parameters: dose 10 mg/kg; details: C57Bl/6; how it was run: as §1

C[C@H](CCCOS(=O)(=O)O)[C@H]1CC[C@H]2[C@@H]3CC[C@H]4C[C@H](OS(=O)(=O)O)[C@@H](OS(=O)(=O)O)C[C@]4(C)[C@H]3CC[C@]12C [SOLOMONSTEROL A]
5.2 µM: EC50 [18]
active: Activity (Mus musculus [1]) | Activity (Mus musculus [2]) | Activity (Mus musculus [3]) | Activity (Mus musculus [4]) | Activity (Mus musculus [5]) | Activity (Mus musculus [6]) | Activity (THP-1) | Activity (Mus musculus [7]) | Activity (Mus musculus [8]) | Activity (Mus musculus [9]) | Activity (Mus musculus [10]) | Activity (Mus musculus [11]) | Activity (Mus musculus [12]) | Activity (Mus musculus [13]) | Activity (Mus musculus [14]) | Activity (Mus musculus [15]) | Activity (Mus musculus [16]) | Activity (Mus musculus [17]) | Activity (Mus musculus [19])
